Data from ChEMBL document CHEMBL1157051, “New dioxazole derivatives: Synthesis and effects on the growth of Entamoeba histolytica and Giardia intestinalis” (Eur J Med Chem, 2010).
In brackets after ≈: the same amount, converted by molar mass.

Tests used:
[1] = system: Entamoeba histolytica; experiment: Antiamoebic activity against Entamoeba histolytica HM-1:IMSS trophozoites after 72 hrs by microdilution technique; format: functional, organism-based
Method in brief: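 HM1:IMSS trophozoites in TYIS-33 medium, detached by chilling on ice; 1.7 × 10⁴ organisms/well. Samples in DMSO (final ≤0.1%), diluted in medium. Plates gassed with nitrogen 10 min, incubated 37 °C for 72 h. Washed in warm 0.9% NaCl, methanol-fixed, eosin-stained, dye released with 0.1 N NaOH, OD 490 nm. IC50 from linear regression of % inhibition vs log dose; triplicate.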

[2] = system: Vero; experiment: Cytotoxicity against african green monkey Vero cells after 72 hrs by SRB assay; format: cell-based; conditions: Chlorocebus sabaeus
Method in brief: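 Vero (ATCC CCL-81) at 10⁵ cells/mL in Eagle's MEM with heat-inactivated FBS and 1 mM sodium pyruvate. Samples at maximum final concentration […]; 0.05% DMSO negative control. 72 h at 37 °C, 5% CO₂. Viability by sulphorhodamine B assay; cytotoxic defined as IC50 below the 180 cutoff.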

[3] = system: Giardia intestinalis; experiment: Antigiardial activity against Giardia intestinalis Thai trophozoites after 24 hrs by inverted microscopic analysis; format: functional; conditions: Giardia duodenalis
[4] = Safety index, ratio of IC50 for african green monkey Vero cells to IC50 for Entamoeba histolytica HM-1:IMSS; format: toxicity, cell-based; conditions: read-out: Ratio IC50

Row | IC50 [1] [µM] | MIC [3] [µM] | SMILES | IC50 [2] [µM] | selectivity ratio [4]
1 | 9.97 | 5.65 (≈ 1.56 µg/mL) | O=[N+]([O-])c1ccc(C2=NOC(c3ccccc3)O2)s1 (stereo not given) | < 180 | –
2 | 2.64 | 5.33 (≈ 1.56 µg/mL) | O=[N+]([O-])c1ccc(C2=NOC(c3ccccc3O)O2)s1 (stereo not given) | < 180 | –
3 | 7.3 | > 1500 | Cc1ccc(C2=NOC(C)(c3ccc(Cl)cc3)O2)cc1 (stereo not given) | – | –
4 | 1.6 | 20.4 (≈ 6.25 µg/mL) | COc1ccc(C2ON=C(c3ccc([N+](=O)[O-])s3)O2)cc1 (stereo not given) | < 180 | –
5 | 3.77 | 10.8 (≈ 3.13 µg/mL) | CC1(c2ccccc2)ON=C(c2ccc([N+](=O)[O-])s2)O1 (stereo not given) | < 180 | –
6 | 6.1 | 4.55 (≈ 1.48 µg/mL) | CC1(c2ccc(Cl)cc2)ON=C(c2ccc([N+](=O)[O-])s2)O1 (stereo not given) | < 180 | –

The remaining lines, values behind:

Row | SMILES | IC50 [1] [µM] | MIC [3] [µM] | IC50 [2] [µM] | selectivity ratio [4]
7 | COc1ccc(C2ON=C(c3ccc(C)cc3)O2)cc1 (stereo not given) | 1.8 | > 1500 | > 180 | > 100
8 | Cc1ccc(C2=NOC(C)(c3ccccc3)O2)cc1 (stereo not given) | 1.8 | > 1500 | > 180 | > 100
9 | Cc1ccc(C2=NOC(c3ccccc3)O2)cc1 (stereo not given) | 7.82 | > 1500 | – | –
10 | Cc1ccc(C2=NOC(c3ccccc3O)O2)cc1 (stereo not given) | 8.61 | > 1500 | – | –
11 | Cc1ncc([N+](=O)[O-])n1CCO [METRONIDAZOLE] | – | 14.6 (≈ 2.5 µg/mL) | – | –
